Measurements from different studies.
Lines come from different studies, so protocols differ.

| SMILES | host | medium | route | dose | notes | Tmax [min] |
| --- | --- | --- | --- | --- | --- | --- |
| OCc1ccc(-c2nn(Cc3ccccc3)c3ccccc23)o1 | male CD-1 mouse | plasma | intraperitoneal | 30 mg/kg |  | 15 |
| OCc1nc2ccc(NCc3ccc(C(F)(F)F)cc3)cc2[nH]1 | male BALB/c mouse | plasma | intravenous | 1 mg/kg |  | 15 |
| Cc1ccc2c(c1)C(=O)[C@]1(O)CCN(c3ccc4nc(C)ccc4c3)C1=N2.Cl | mouse | brain | subcutaneous | 5 mg/kg |  | ≤ 10 |
| COCC(=O)N1CCc2[nH]c3c(Cl)c(Cl)ccc3c2[C@@H]1C | C57BL/6 mouse | blood | oral | 20 mg/kg |  | 25 |
| CN(C)C(=O)c1cc2cnc(Nc3ccc(-c4ccc5c(=O)cc(N6CCOCC6)oc5c4)cc3)nc2n1C1CCCC1.Cl | BALB/c mouse | plasma | intravenous | 2 mg/kg |  | 6 |
| Cc1ccc(CCC(=O)Nc2nnc(S(N)(=O)=O)s2)cc1 | male BALB/c mouse | plasma | oral | 20 mg/kg |  | 10 |
| COc1ccc(C[C@H](NC(=O)[C@H](C)NC(=O)CN2CCOCC2)C(=O)N[C@@H](Cc2ccccc2)C(=O)C2(C)CO2)cc1 (stereo in doubt) | mouse | plasma | oral | 20 mg/kg | single dose | 18 |
| COC1=CC(c2ccc[nH]2)=N/C1=C\c1cc(Cc2ccc(OC(F)(F)F)cc2)c(C)[nH]1.Cl | male CD-1 mouse | liver | oral | 40 mg/kg | single dose | 1440 |
| Cc1ccc(N(c2ccc(NC(=O)CN(C)c3ccccc3N3CCCC3=O)cc2)C(C)C)cc1 | male CD-1 mouse | plasma | oral | 20 mg/kg |  | 40.2 |
| Cc1ccc(OCC(=O)N[C@@H](Cc2c[nH]c3ccccc23)C(=O)OC(C)C)cc1 | male Sprague-Dawley mouse | plasma | intravenous | 10 mg/kg |  | 48 |
| NCc1ccc(-c2nn(Cc3ccncc3)c3ccccc23)o1 | male CD-1 mouse | plasma | intraperitoneal | 30 mg/kg |  | 19.8 |
| Cc1[nH]c(C)c(S(=O)(=O)Nc2ccc(C(F)(F)F)c(Cl)c2)c1C(=O)N1CCC(F)(F)C1 | male CD-1 mouse | brain | intraperitoneal | 40 mg/kg |  | 60 |
| CCOC(=O)c1c(NC(=O)CNC(C)C)sc2c1CCCCC2 | male mouse | plasma | intraperitoneal | 5 mg/kg | single dose | 11.6 |
| NCc1ccc(-c2nn(Cc3ccccc3)c3ccccc23)o1 | male CD-1 mouse | plasma | oral | 10 mg/kg |  | 30 |
| COC1=CC(c2ccc[nH]2)=N/C1=C\c1[nH]c(Cc2ccc(OC(F)(F)F)cc2)cc1Cc1ccc(OC(F)(F)F)cc1 | male CD-1 mouse | plasma | oral | 40 mg/kg | single dose | 240 |
